In paper PMC12709667 (Journal of Clinical Pharmacology, 2025):

Columns and labels:
OATP1B1 = molecular target: T1, OATP1B1 (Homo sapiens, UniProt Q9Y6L6); experiment: Transporter substrate assessment; format: in vitro ADME
T1 sequence (Q9Y6L6 1-691): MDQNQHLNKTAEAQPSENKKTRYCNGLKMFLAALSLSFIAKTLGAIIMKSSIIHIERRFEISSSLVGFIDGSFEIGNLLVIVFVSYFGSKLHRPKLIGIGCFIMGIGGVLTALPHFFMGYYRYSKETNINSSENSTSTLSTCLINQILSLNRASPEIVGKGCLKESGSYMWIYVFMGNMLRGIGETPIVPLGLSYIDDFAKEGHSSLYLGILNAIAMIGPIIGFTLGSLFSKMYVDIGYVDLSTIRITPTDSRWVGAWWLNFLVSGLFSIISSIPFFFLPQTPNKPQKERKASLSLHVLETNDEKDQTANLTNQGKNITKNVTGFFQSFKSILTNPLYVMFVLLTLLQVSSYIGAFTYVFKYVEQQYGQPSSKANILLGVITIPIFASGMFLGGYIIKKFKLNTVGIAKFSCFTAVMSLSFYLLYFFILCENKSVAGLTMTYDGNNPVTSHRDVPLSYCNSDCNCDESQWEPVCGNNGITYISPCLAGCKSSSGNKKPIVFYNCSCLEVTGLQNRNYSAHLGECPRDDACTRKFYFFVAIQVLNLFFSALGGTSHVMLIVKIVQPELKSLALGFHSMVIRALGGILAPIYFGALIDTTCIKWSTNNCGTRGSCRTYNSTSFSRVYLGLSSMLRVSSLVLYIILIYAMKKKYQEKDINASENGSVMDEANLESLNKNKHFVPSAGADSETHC

liver fat = conditions: patients with presumed MASH; cited from earlier work
CYP2C8 [1] = molecular target: T2, CYP2C8 (Homo sapiens, UniProt P10632); experiment: Cytochrome P450 inhibition; format: in vitro ADME
T2 sequence (P10632 1-490): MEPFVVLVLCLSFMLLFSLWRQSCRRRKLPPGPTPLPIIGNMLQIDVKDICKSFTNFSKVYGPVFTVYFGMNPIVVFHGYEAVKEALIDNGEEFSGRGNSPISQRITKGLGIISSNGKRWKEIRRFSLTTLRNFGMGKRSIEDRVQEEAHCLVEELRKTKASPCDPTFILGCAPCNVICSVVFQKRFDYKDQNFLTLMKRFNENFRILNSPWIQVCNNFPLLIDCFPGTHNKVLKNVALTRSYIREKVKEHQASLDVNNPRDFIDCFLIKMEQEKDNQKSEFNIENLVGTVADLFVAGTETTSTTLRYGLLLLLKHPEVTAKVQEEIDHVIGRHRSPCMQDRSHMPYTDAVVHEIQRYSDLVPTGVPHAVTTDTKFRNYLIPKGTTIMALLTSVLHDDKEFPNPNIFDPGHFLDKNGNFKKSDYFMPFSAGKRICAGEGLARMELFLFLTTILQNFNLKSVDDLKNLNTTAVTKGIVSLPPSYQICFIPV

CYP2C19 = CYP2C19 (Homo sapiens, UniProt P33261); experiment: Cytochrome P450 inhibition; format: in vitro ADME
[2] = In vitro blood/plasma partitioning; format: in vitro ADME; conditions: human, whole blood
Method in brief: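 Test compound was added to rat, monkey or human whole blood and incubated, then centrifuged to obtain plasma. The plasma concentration was measured by LC-MS. It was compared with the concentration in directly spiked plasma of the same species.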

CYP3A5 = CYP3A5 (Homo sapiens, UniProt P20815); experiment: Cytochrome P450 inhibition; format: in vitro ADME
UGT1A1 = molecular target: T3, UGT1A1 (Homo sapiens, UniProt P22309); experiment: Phase 2 enzyme inhibition; format: in vitro ADME
T3 sequence (P22309 26-533): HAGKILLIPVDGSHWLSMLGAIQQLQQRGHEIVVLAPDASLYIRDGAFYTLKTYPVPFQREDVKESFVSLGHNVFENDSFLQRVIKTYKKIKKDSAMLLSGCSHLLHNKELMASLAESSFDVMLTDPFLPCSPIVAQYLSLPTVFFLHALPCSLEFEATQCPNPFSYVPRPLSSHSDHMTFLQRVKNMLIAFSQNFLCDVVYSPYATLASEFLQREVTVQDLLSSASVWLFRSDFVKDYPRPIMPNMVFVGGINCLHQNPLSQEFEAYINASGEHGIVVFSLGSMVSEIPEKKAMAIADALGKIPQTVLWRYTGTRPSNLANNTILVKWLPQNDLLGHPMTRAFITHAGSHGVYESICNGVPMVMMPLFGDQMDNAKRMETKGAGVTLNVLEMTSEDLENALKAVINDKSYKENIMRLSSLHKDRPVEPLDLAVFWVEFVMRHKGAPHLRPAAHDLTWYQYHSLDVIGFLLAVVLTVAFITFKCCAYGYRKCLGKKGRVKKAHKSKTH

CYP3A4 = CYP3A4 (Homo sapiens, UniProt P08684); experiment: biochemical; format: in vitro ADME
CYP1A2 = format: in vitro ADME, human; conditions: up to 10 µM, three donors
[3] = [14C] metabolism and excretion study in cynomolgus monkeys; format: in vivo, cynomolgus monkey; conditions: for whole blood‐to‐plasma ratio of total radioactivity: based on AUC0‐last; for recovery of radioactivity: by 168 h postdose
Method in brief: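 Male and female cynomolgus monkeys received one oral-gavage dose of 80 mg/kg (2 MBq/kg) [14C]-labelled test compound. Blood, urine and faeces were collected at set times up to 168 h for total radioactivity. Metabolites were profiled by high-resolution LC-MS with online fraction collection and offline counting. The blood:plasma ratio was based on AUC0-last.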

CYP2C8 [4] = molecular target: T2, CYP2C8; experiment: DDI perpetrator study: repaglinide probe; format: in vivo; conditions: miricorilant 400 mg once daily as perpetrator

Chain of CYP3A4 (P08684 whole entry): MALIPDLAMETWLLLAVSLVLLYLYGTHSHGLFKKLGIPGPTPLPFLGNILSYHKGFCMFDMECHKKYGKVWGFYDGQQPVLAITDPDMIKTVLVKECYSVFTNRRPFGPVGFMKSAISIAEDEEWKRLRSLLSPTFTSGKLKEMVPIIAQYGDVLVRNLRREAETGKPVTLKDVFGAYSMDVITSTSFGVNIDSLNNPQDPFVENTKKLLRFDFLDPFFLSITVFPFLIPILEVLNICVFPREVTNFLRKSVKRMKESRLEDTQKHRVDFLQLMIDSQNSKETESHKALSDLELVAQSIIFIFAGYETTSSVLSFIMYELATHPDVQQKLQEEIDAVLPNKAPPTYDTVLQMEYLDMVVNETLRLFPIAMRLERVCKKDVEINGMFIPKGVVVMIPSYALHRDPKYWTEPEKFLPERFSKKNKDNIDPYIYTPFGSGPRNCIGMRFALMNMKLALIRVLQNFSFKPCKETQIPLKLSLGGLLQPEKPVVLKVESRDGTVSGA
Chain of CYP2C19 (P33261 whole entry): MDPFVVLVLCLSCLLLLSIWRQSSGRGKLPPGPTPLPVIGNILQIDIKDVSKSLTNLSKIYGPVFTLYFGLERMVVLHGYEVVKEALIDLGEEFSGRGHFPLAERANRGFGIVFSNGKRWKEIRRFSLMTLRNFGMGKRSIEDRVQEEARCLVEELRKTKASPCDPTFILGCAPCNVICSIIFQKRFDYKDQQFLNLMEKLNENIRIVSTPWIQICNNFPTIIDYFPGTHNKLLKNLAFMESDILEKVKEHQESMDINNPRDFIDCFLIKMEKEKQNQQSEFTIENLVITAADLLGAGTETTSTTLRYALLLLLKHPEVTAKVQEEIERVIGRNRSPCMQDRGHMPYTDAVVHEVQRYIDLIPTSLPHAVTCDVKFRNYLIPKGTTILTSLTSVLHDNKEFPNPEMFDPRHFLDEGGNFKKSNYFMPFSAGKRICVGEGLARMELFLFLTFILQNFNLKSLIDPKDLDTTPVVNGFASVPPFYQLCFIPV
Chain of CYP3A5 (P20815 whole entry): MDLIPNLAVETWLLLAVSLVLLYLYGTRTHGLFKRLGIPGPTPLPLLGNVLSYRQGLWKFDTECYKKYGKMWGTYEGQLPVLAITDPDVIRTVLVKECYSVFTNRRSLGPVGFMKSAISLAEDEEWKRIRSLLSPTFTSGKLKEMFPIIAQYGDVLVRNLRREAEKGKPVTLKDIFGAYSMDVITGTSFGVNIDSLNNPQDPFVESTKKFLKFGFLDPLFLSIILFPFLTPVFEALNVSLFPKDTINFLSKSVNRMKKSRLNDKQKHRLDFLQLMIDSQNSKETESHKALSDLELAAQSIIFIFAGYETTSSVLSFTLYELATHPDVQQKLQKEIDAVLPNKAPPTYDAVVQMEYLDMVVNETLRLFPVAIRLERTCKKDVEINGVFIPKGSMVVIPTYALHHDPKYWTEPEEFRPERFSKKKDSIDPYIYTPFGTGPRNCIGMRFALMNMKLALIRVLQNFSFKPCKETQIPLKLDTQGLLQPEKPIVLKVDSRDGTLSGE

Compound: O=c1[nH]c(=O)c(Cc2cccc(C(F)(F)F)c2)c([C@H]2CC[C@H](c3ccccc3)CC2)[nH]1 [miricorilant]
- Substrate of OATP1B1 (OATP1B1): not a substrate
- effect on liver fat (liver fat): rapid and substantial reduction of liver fat
- IC50 (CYP2C8 [1]): 7.5 µM
- time dependence of CYP2C8 inhibition (CYP2C8 [1]): not time dependent
- inhibition of CYP2C19 (CYP2C19): No inhibition
- blood plasma ratio [2]: 1.14
- inhibition of CYP3A5 (CYP3A5): No inhibition
- IC50 (UGT1A1): 1.4 µM
- IC50 (CYP3A4): 3.4 µM
- time dependence of CYP3A4 inhibition (CYP3A4): not time dependent
- induction of CYP1A2 (CYP1A2): no induction
- elimination in urine ([3]; female monkeys): 0.74 ± 0.11%
- fecal elimination ([3]; female monkeys): 78.51 ± 8.77%
- time at which plasma radioactivity was below the limit of detection ([3]; female monkeys): 96 h
- whole blood‐to‐plasma ratio of total radioactivity ([3]; female monkeys): 0.66
- recovery of radioactivity ([3]; female monkeys): 88.08 ± 4.03%
- elimination in urine ([3]; male monkeys): 0.96 ± 0.08%
- fecal elimination ([3]; male monkeys): 72.2 ± 11.20%
- time at which plasma radioactivity was below the limit of detection ([3]; male monkeys): 144 h
- whole blood‐to‐plasma ratio of total radioactivity ([3]; male monkeys): 0.75
- recovery of radioactivity ([3]; male monkeys): 80.88 ± 11.60%
- clinical inhibition of CYP2C8 (CYP2C8 [4]): strong inhibitor
